Results on one molecule are retold here after ChEMBL document CHEMBL4043283, “Discovery and Preclinical Development of IIIM-290, an Orally Active Potent Cyclin-Dependent Kinase Inhibitor” (J Med Chem, 2018).

Structures are written as SMILES. A value given as a limit tells only on which side of the number the result lay.

In general, IC50 refers to the concentration needed to halve the response being measured. The inhibition is the relative decrease from the control value, in per cent. Higher therefore signals strong suppression. One may read the GI50 as the concentration giving 50% growth inhibition. The low end stands for greater sensitivity of the cells, the high end for lower sensitivity of the cells. Broadly, the half-life is the time in which the quantity being followed falls by half. Lower therefore signals fast loss. Usually Kp stands for the ratio of the level in a tissue or fluid to that in plasma or blood.

The target of one series is CDK9/Cyclin K (Homo sapiens, UniProt P50750). Kind of series: Inhibition of CDK9/cyclin K (unknown origin) after 30 mins in presence of [33P]-gamma-ATP by filter binding assay. It counts as protein-complex assay.
Series [1] has as its target Tyrosine-protein kinase Blk (Homo sapiens) (UniProt P51451). Description: Inhibition of partial length wild type human BLK expressed in bacterial expression system at 0.5 uM by KINOMEscan method relative to control. In short, it runs like this: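 Competition binding screen (KINOMEscan) at 0.5 μM; primary binding read out as % of control, lower values indicating stronger interaction.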

Series [2] in a line: Growth inhibition of human SW630 cells after 48 hrs by MTT assay. It counts as functional. As to conditions: SW630, 48 h; call rule not given here. In short, it runs like this:
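Cancer cell lines sourced from the National Cancer Institute (USA). Cells kept in appropriate growth medium at 37 °C, 95% humidity, 5% CO2. Antiproliferation read by tetrazolium (MTT) assay. GI50 values were determined only for compounds selected after an initial single-concentration screen.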

A short description of series [3]: Half life in mouse hepatocytes at 3 uM after 180 mins by LC-MS/MS analysis. The format is ADME, cell-based, Hepatocyte.
Series [4] can be described thus: Initial concentration in BALB/c mouse at 1 mg/kg, iv by LC-MS/MS analysis. As to conditions: in vivo. It counts as ADME, organism-based.
Series [5] in a line: Pancreas to plasma partition coefficient, Kp of the compound in Sprague-Dawley rat at 30 mg/kg, po measured at 0.5 hrs. As to conditions: pancreas and plasma. It counts as ADME, organism-based.
The next series concerns the target Cytochrome P450 2D6 (Homo sapiens, UniProt P10635). Description: Time-dependent inhibition of human CYP2D6 at 2 uM using fluorogenic substrate by fluorometric method. It counts as ADME.

Sequence of Tyrosine-protein kinase Blk (Homo sapiens) (P51451 2-505 limits assumed): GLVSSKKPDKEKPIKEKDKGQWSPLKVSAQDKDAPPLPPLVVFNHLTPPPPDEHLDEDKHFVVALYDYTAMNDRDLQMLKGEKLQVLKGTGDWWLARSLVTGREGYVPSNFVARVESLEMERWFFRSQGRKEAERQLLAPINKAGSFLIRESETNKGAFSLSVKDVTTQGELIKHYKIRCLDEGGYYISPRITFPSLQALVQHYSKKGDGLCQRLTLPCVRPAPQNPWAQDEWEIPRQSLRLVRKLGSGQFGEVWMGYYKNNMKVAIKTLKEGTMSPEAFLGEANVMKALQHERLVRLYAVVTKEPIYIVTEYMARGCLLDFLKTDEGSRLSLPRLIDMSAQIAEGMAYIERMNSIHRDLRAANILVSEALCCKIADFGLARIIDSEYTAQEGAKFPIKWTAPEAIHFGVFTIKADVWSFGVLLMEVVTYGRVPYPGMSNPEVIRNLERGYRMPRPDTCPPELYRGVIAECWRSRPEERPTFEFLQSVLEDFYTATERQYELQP
Sequence of CDK9/Cyclin K (P50750 whole entry): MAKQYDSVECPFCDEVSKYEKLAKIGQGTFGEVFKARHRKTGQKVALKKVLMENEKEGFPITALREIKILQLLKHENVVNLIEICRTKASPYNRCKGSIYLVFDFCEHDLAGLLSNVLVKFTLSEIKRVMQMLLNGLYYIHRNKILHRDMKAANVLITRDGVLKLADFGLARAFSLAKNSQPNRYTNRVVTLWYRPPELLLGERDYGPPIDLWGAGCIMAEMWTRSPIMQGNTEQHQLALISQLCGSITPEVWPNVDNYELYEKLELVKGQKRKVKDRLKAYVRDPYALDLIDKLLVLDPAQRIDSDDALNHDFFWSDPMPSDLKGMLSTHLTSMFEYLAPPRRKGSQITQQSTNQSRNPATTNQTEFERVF
Sequence of CDK9/Cyclin K (O75909 whole entry, further chain): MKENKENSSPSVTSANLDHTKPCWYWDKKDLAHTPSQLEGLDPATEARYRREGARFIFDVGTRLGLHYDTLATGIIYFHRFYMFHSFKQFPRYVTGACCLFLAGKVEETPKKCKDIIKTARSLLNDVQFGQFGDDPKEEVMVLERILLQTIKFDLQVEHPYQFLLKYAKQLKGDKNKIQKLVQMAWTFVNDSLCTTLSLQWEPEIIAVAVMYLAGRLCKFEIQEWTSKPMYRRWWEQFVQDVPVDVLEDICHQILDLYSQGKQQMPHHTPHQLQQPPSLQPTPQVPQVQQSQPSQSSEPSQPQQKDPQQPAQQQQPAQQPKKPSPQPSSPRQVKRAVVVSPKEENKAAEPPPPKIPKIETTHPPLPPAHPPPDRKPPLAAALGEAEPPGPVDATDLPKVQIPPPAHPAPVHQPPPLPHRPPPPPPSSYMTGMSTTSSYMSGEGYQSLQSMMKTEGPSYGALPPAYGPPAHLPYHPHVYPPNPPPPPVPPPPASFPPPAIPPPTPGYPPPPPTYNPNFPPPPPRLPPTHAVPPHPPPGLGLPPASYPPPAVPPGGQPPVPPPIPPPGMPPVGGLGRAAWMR
Sequence of Cytochrome P450 2D6 (P10635 whole entry): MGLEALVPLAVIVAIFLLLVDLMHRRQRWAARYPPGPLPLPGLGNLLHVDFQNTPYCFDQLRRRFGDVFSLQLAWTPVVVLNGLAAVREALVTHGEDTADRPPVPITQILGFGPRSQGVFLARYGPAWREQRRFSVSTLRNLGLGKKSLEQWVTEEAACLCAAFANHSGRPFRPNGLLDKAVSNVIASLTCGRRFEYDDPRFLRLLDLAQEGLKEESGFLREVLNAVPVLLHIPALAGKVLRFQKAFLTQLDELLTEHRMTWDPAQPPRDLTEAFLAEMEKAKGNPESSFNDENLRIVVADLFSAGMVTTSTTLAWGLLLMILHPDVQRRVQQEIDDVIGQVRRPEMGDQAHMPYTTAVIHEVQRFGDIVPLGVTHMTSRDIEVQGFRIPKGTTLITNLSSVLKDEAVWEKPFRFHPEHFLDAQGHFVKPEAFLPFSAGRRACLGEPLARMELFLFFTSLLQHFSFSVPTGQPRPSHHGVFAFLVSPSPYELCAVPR

With `CN1CC[C@H](c2c(O)cc(O)c3c(=O)cc(/C=C/c4c(Cl)cccc4Cl)oc23)[C@H](O)C1`, the IC50 at CDK9/Cyclin K turned out to be 412 nM. The molecule further had an inhibition in series [1] of more than 98%. The molecule further registered a GI50 in series [2] of 300 nM. Besides, the half-life at 3 µM in series [3] amounted to 186 min. The C0 in series [4] came out at 859 ng/mL. The Kp at 0.5 h in series [5] came to 5.3. Moreover, on Cytochrome P450 2D6, the TDI entry is “Not Active”.
